Laboratory results: ChEMBL document CHEMBL5357066, “Development of Novel Membrane Disrupting Lipoguanidine Compounds Sensitizing Gram-Negative Bacteria to Antibiotics” (ACS Med Chem Lett, 2024)
Values after ≈ are worked out from the molar mass of the structure shown.

Assays:
Pseudomonas aeruginosa [1] = assay: Antibacterial activity against Pseudomonas aeruginosa NCTC 13437 assessed as bacterial growth inhibition incubated for overnight by microbroth dilution method; type: functional
Outline: (§1)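 Broth microdilution in Tryptic Soy Broth. DMSO stocks were diluted in TSB as 2-fold series. Overnight TSB cultures were back-diluted to OD 0.01 and mixed 1:1 with compound. Incubation was overnight at 37 °C. MIC was the lowest concentration without visible growth (<0.1 OD600). DMSO vehicle was checked at equivalent concentrations.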

Klebsiella pneumoniae [2] = assay: Antibacterial activity against ESBL Klebsiella pneumoniae NCTC 13368 assessed as bacterial growth inhibition incubated for overnight by microbroth dilution method
Escherichia coli [3] = assay: Antibacterial activity against Escherichia coli NCTC 12923 assessed as bacterial growth inhibition incubated for overnight by microbroth dilution method; type: functional; outline: as §1
Klebsiella pneumoniae [4] = assay: Antibacterial activity against Klebsiella pneumoniae M6 assessed as bacterial growth inhibition incubated for overnight by microbroth dilution method
Acinetobacter baumannii [5] = assay: Antibacterial activity against Acinetobacter baumannii AYE assessed as bacterial growth inhibition incubated for overnight by microbroth dilution method; type: functional; outline: as §1
Acinetobacter baumannii [6] = assay: Antibacterial activity against Acinetobacter baumannii ATCC 17978 assessed as bacterial growth inhibition incubated for overnight by microbroth dilution method; type: functional; outline: as §1
Pseudomonas aeruginosa [7] = assay: Antibacterial activity against Pseudomonas aeruginosa PAO1 assessed as bacterial growth inhibition incubated for overnight by microbroth dilution method; type: functional; outline: as §1
Pseudomonas aeruginosa [8] = assay: Synergistic antibacterial activity against Pseudomonas aeruginosa NCTC 13437 assessed as fold change in rifampicin MIC at <=0.25 times MIC incubated for overnight by microbroth dilution checkerboard assay relative to rifampicin alone; type: functional
Outline: (§2)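 Checkerboard microdilution in Tryptic Soy Broth, run like the MIC assay. Overnight TSB cultures were back-diluted to OD 0.01 and added 1:1 to the combined two-fold series of both agents, then incubated overnight at 37 °C. Growth/no-growth was called at <0.1 OD600. MICs alone were read on the same plates. FIC index came from the most synergistic well; three independent repeats, mean ± SD.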

Pseudomonas aeruginosa [9] = assay: Synergistic antibacterial activity against Pseudomonas aeruginosa PAO1 assessed as fold change in rifampicin MIC at <=0.25 times MIC incubated for overnight by microbroth dilution checkerboard assay relative to rifampicin alone; type: functional; outline: as §2
Pseudomonas aeruginosa [10] = assay: Synergistic antibacterial activity against Pseudomonas aeruginosa NCTC 13437 assessed as rifampicin MIC at <=0.25 times MIC incubated for overnight by microbroth dilution checkerboard assay; type: functional; outline: as §2
Pseudomonas aeruginosa [11] = assay: Synergistic antibacterial activity against Pseudomonas aeruginosa PAO1 assessed as rifampicin MIC at <=0.25 times MIC incubated for overnight by microbroth dilution checkerboard assay; type: functional; outline: as §2
Klebsiella pneumoniae [12] = assay: Synergistic antibacterial activity against […] Klebsiella pneumoniae M6 assessed as rifampicin MIC at <=0.25 times MIC incubated for overnight by microbroth dilution checkerboard assay; type: functional
Outline: (§3)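 Checkerboard run under the MIC conditions (TSB, overnight, 37 °C). Antibiotic and lipoguanidine 2-fold series were combined on one plate before bacteria were added. Growth/no-growth was scored as for the MIC (<0.1 OD600). Single-agent MICs were measured on the same plates. Three independent repeats were done.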

Acinetobacter baumannii [13] = assay: Synergistic antibacterial activity against Acinetobacter baumannii ATCC 17978 assessed as fold change in rifampicin MIC at <=0.25 times MIC incubated for overnight by microbroth dilution checkerboard assay relative to rifampicin alone; type: functional
Outline: (§4)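 Checkerboard microdilution under MIC conditions (TSB, overnight, 37 °C). Two-fold series of each agent were combined on one plate before bacteria were added, and single-agent MICs were measured on the same plate. FIC = sum of combination MIC/alone MIC for each agent, taken from the most synergistic well. Three independent repeats, mean ± SD. ≤0.5 was taken as strong synergy and 0.5–<1 as weak.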

Klebsiella pneumoniae [14] = assay: Synergistic antibacterial activity against Klebsiella pneumoniae NCTC 13368 assessed as rifampicin MIC at <=0.25 times MIC incubated for overnight by microbroth dilution checkerboard assay; type: functional; outline: as §4
Acinetobacter baumannii [15] = assay: Synergistic antibacterial activity against Acinetobacter baumannii AYE assessed as fold change in rifampicin MIC at <=0.25 times MIC incubated for overnight by microbroth dilution checkerboard assay relative to rifampicin alone; type: functional; outline: as §4
Acinetobacter baumannii [16] = assay: Synergistic antibacterial activity against Acinetobacter baumannii ATCC 17978 assessed as rifampicin MIC at <=0.25 times MIC incubated for overnight by microbroth dilution checkerboard assay; type: functional; outline: as §4
Klebsiella pneumoniae [17] = assay: Synergistic antibacterial activity against Klebsiella pneumoniae NCTC 13368 assessed as fold change in rifampicin MIC at <=0.25 times MIC incubated for overnight by microbroth dilution checkerboard assay relative to rifampicin alone; type: functional; outline: as §3
Acinetobacter baumannii [18] = assay: Synergistic antibacterial activity against Acinetobacter baumannii AYE assessed as rifampicin MIC at <=0.25 times MIC incubated for overnight by microbroth dilution checkerboard assay; type: functional; outline: as §4
Escherichia coli [19] = assay: Synergistic antibacterial activity against Escherichia coli NCTC 12923 assessed as fold change in rifampicin MIC at <=0.25 times MIC incubated for overnight by microbroth dilution checkerboard assay relative to rifampicin alone; type: functional; outline: as §4
Escherichia coli [20] = assay: Synergistic antibacterial activity against Escherichia coli NCTC 12923 assessed as rifampicin MIC at <=0.25 times MIC incubated for overnight by microbroth dilution checkerboard assay; type: functional; outline: as §4

| SMILES | MIC (Pseudomonas aeruginosa [1]) | MIC (Klebsiella pneumoniae [2]) | MIC (Escherichia coli [3]) | MIC (Klebsiella pneumoniae [4]) | MIC (Acinetobacter baumannii [5]) | MIC (Acinetobacter baumannii [6]) | MIC (Pseudomonas aeruginosa [7]) | fold change (FC) (Pseudomonas aeruginosa [8]) | fold change (FC) (Pseudomonas aeruginosa [9]) | MIC (Pseudomonas aeruginosa [10]) | MIC (Pseudomonas aeruginosa [11]) | MIC (Klebsiella pneumoniae [12]) | fold change (FC) (Acinetobacter baumannii [13]) | MIC (Klebsiella pneumoniae [14]) | fold change (FC) (Acinetobacter baumannii [15]) | MIC (Acinetobacter baumannii [16]) | fold change (FC) (Klebsiella pneumoniae [17]) | MIC (Acinetobacter baumannii [18]) | fold change (FC) (Escherichia coli [19]) | MIC (Escherichia coli [20]) |
| --- | --- | --- | --- | --- | --- | --- | --- | --- | --- | --- | --- | --- | --- | --- | --- | --- | --- | --- | --- | --- |
| CO[C@H]1/C=C/O[C@@]2(C)Oc3c(C)c(O)c4c(O)c(c(/C=N/N5CCN(C)CC5)c(O)c4c3C2=O)NC(=O)/C(C)=C\C=C\[C@H](C)[C@H](O)[C@@H](C)[C@@H](O)[C@@H](C)[C@H](OC(C)=O)[C@@H]1C [RIFAMPIN] | 32 µg/mL (≈ 38.9 µM) | 32 µg/mL (≈ 38.9 µM) | 16 µg/mL (≈ 19.4 µM) | 32 µg/mL (≈ 38.9 µM) | 16 µg/mL (≈ 19.4 µM) | 4 µg/mL (≈ 4.86 µM) | 32 µg/mL (≈ 38.9 µM) | – | – | – | – | – | – | – | – | – | – | – | – | – |
| CCCCCCCCCCNC(=N)NCCCCCCCCCC | – | 16 µg/mL (≈ 47.1 µM) | 64 µg/mL (≈ 188 µM) | – | 16 µg/mL (≈ 47.1 µM) | 32 µg/mL (≈ 94.2 µM) | – | 0 | 0 | 64 µg/mL | 64 µg/mL | 32 µg/mL | >=4 | 64 µg/mL | >=4 | ≤ 0.125 µg/mL | 0 | ≤ 0.125 µg/mL | 0 | 8 µg/mL |
| CCCCCCCCCCNC(=N)NCCCC(=O)O | – | – | – | – | – | – | – | 0 | 0 | 32 µg/mL | 32 µg/mL | 32 µg/mL | 0 | 32 µg/mL | 0 | 2 µg/mL | 0 | 8 µg/mL | 0 | 32 µg/mL |
| CCCCCCCCCCNC(=N)NCCCC | – | 16 µg/mL (≈ 62.6 µM) | 16 µg/mL (≈ 62.6 µM) | – | 16 µg/mL (≈ 62.6 µM) | 16 µg/mL (≈ 62.6 µM) | – | 0 | 0 | 16 µg/mL | 16 µg/mL | ≤ 0.125 µg/mL | >=4 | ≤ 0.125 µg/mL | >=4 | ≤ 0.125 µg/mL | >=4 | ≤ 0.125 µg/mL | >=4 | ≤ 0.125 µg/mL |
| CCCCCCCC/C=C\CCCCCCCC(=O)NCCCCN | – | – | – | – | – | – | – | 0 | 0 | 64 µg/mL | 64 µg/mL | 64 µg/mL | 0 | 32 µg/mL | 0 | 4 µg/mL | 0 | 16 µg/mL | 0 | 32 µg/mL |
| CCCCCCCCCCCC(=O)NCCCC | – | – | – | – | – | – | – | 0 | 0 | 32 µg/mL | 32 µg/mL | 32 µg/mL | 0 | 32 µg/mL | 0 | 4 µg/mL | 0 | 16 µg/mL | 0 | 32 µg/mL |
| CO[C@@H]1[C@@H](OC(N)=O)[C@@H](O)[C@H](Oc2ccc3c(O)c(NC(=O)c4ccc(O)c(CC=C(C)C)c4)c(=O)oc3c2C)OC1(C)C [NOVOBIOCIN] | > 128 µg/mL | > 128 µg/mL | > 128 µg/mL | > 128 µg/mL | 8 µg/mL (≈ 13.1 µM) | 8 µg/mL (≈ 13.1 µM) | > 128 µg/mL | – | – | – | – | – | – | – | – | – | – | – | – | – |
| CCCCCCCCCCCC(=O)NCCCCN | – | – | – | – | – | – | – | 0 | 0 | 32 µg/mL | 64 µg/mL | 32 µg/mL | 0 | 128 µg/mL | 0 | 4 µg/mL | 0 | 32 µg/mL | 0 | 32 µg/mL |
| CCCCCCCCCCNC(=N)NCCCCN1CCCC1 | – | – | – | – | – | – | – | >=4 | >=4 | 2 µg/mL | 0.5 µg/mL | ≤ 0.125 µg/mL | >=4 | 0.5 µg/mL | >=4 | ≤ 0.125 µg/mL | >=4 | ≤ 0.125 µg/mL | >=4 | ≤ 0.125 µg/mL |
| CCCCCCCCCCNC(=N)NCCCCN(C)C | – | – | – | – | – | – | – | >=4 | >=4 | 0.5 µg/mL | 0.5 µg/mL | ≤ 0.125 µg/mL | >=4 | 1 µg/mL | >=4 | ≤ 0.125 µg/mL | >=4 | ≤ 0.125 µg/mL | >=4 | ≤ 0.125 µg/mL |
| CCCCCCCC/C=C\CCCCCCCCNC(=N)NCCCCCCCCCC | – | – | – | – | – | – | – | 0 | 0 | 64 µg/mL | 64 µg/mL | 64 µg/mL | 0 | 128 µg/mL | 0 | 8 µg/mL | 0 | 32 µg/mL | 0 | 32 µg/mL |
| CCCCCCCCCCCCCCCCCCNC(=O)NCCCCN | – | – | – | – | – | – | – | 0 | 0 | 16 µg/mL | 16 µg/mL | 16 µg/mL | 0 | 32 µg/mL | 0 | 2 µg/mL | 0 | 0.5 µg/mL | 0 | 16 µg/mL |
